Tests used:
[1] = target: Streptomyces R61 DD-peptidase (Streptomyces sp., UniProt P15555); experiment: Hydrolysis in the presence of R61 DD-peptidase; assay type: biochemical; settings: enzyme 0.5 μM
P99 β-lactamase [2] = target: T1, P99 β-lactamase (Enterobacter cloacae, UniProt P05364); assay type: biochemical; settings: pH range 6.0–9.5, 25 °C, ionic strength 1.0
[3] = target: Actinomadura R39 DD-peptidase (Actinomadura sp., UniProt P39045); experiment: Hydrolysis in the presence of R39 DD-peptidase; assay type: biochemical
class C ampC β-lactamase = class C ampC β-lactamase (Escherichia coli, UniProt P00811); experiment: ampC β-lactamase substrate activity; assay type: biochemical
[4] = pKa determination by spectrophotometric titration; assay type: physicochemical; settings: spectrophotometric titration at 233 nm, 25 °C, ionic strength 1.0
[5] = Spontaneous hydrolysis in neutral aqueous buffer; assay type: physicochemical; settings: pH 7.5, 25 °C
Procedure, shortened: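 Test compounds were diluted from concentrated acetonitrile stocks to ≤5% acetonitrile in 20 mM MOPS, pH 7.5, at 25 °C, and their hydrolysis without enzyme was followed by UV-vis. Full progress curves were fit to a pseudo-first-order equation by nonlinear least squares, and triplicate rate constants were averaged. The clavulanic acid reference (85 μM) was run in 25 mM MOPS, pH 7.5, at 25 °C, read at 260 nm.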

class C P99 β-lactamase = class C P99 β-lactamase (Enterobacter cloacae, UniProt P05364); assay type: biochemical; settings: steady state turnover by P99 β-lactamase, 20 mM MOPS pH 7.5, 25 °C
[6] = target: class D OXA-1 β-lactamase (Escherichia coli, UniProt P13661); experiment: OXA-1 β-lactamase hydrolysis and inhibition; assay type: biochemical
[7] = in dioxane/water; cited from earlier work
P99 β-lactamase [8] = target: T1, P99 β-lactamase; experiment: P99 β-lactamase activity with time after incubation with compound; assay type: biochemical; settings: enzyme 0.25 μM, compound 100 μM

Sequence of class D OXA-1 β-lactamase (P13661 26-276): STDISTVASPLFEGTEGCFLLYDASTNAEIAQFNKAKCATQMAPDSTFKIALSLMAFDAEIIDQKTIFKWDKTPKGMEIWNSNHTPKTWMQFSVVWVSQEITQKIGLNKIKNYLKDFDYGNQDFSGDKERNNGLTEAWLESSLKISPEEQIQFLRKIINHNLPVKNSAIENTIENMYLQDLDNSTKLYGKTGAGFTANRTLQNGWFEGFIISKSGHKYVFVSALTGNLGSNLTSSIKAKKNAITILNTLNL
Sequence of class C P99 β-lactamase (P05364 21-381): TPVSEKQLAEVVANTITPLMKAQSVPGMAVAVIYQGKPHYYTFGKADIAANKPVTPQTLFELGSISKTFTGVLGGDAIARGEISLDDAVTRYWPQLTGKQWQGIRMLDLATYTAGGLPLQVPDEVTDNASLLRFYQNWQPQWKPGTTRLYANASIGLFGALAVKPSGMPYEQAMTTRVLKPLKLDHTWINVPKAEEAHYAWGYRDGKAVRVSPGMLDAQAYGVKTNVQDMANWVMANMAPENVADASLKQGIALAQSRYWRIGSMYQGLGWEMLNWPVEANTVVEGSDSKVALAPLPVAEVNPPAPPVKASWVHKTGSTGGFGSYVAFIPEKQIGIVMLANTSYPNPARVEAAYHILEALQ
T1 sequence (P05364 21-381): as above
Sequence of class C ampC β-lactamase (P00811 20-377): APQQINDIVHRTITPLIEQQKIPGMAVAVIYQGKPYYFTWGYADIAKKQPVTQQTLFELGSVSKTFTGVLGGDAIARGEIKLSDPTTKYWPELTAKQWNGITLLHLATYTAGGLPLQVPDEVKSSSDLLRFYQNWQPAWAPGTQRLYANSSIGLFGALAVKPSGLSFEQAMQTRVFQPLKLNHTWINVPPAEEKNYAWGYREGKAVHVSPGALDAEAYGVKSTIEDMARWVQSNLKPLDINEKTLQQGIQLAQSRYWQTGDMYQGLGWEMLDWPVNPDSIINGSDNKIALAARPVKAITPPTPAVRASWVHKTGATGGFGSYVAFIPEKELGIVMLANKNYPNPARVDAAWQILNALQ
Sequence of Streptomyces R61 DD-peptidase (P15555 32-406): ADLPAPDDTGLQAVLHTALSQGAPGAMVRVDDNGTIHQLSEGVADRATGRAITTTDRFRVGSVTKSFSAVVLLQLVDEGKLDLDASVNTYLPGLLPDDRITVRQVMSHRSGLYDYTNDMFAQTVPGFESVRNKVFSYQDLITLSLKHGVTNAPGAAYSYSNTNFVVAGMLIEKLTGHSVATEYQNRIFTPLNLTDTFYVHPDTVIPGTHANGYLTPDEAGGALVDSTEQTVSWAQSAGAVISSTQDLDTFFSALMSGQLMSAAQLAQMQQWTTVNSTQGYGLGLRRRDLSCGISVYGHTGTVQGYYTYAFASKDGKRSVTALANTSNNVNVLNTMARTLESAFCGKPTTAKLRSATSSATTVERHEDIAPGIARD
Sequence of Actinomadura R39 DD-peptidase (P39045 50-538): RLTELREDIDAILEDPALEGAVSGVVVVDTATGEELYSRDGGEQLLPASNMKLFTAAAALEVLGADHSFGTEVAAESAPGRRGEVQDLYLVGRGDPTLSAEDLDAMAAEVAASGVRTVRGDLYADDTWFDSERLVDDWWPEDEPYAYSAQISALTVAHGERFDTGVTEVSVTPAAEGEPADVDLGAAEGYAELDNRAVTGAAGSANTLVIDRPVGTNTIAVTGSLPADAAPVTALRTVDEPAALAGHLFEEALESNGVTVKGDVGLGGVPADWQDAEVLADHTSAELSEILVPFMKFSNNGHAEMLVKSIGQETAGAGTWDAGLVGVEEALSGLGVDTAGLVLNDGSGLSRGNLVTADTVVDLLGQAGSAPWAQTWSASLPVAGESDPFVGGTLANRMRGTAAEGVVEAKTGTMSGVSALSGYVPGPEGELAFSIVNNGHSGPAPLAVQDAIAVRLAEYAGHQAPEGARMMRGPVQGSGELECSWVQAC

O=C(NOC(=O)C(O)Cc1ccccc1)OCc1ccccc1 (stereo not shown) [Compound 7, N-(Benzyloxycarbonyl)-O-(2-hydroxy-3-phenylpropanoyl)hydroxylamine]
substrate activity with R61 DD-peptidase [1]: not substrates | pKa for decreasing activity in pH-rate profile (P99 β-lactamase [2]): 7.6 ± 0.2 | substrate activity with R39 DD-peptidase [3]: not substrates | substrate activity with ampC β-lactamase (class C ampC β-lactamase): good substrate | pKa (acidic NH proton) [4]: 7.58 ± 0.03 | ksp, rate constant of spontaneous hydrolysis ([5]; 20 mM MOPS): (8.2 ± 0.8) × 10^−5 s^−1 | Km (class C P99 β-lactamase): 71 ± 10 µM | fast reversible or slow inhibition of the OXA-1 enzyme [6]: no significant fast reversible or slow inhibition | hydrolysis catalyzed by OXA-1 ([6]; 20 mM MOPS, 50 mM NaHCO3, 0.1 % gelatin, pH 7.5): did not catalyze hydrolysis

O=C(NOC(=O)C(O)Cc1ccccc1)OCc1ccccc1 (stereo not shown) [Compound 8, N-(Benzyloxycarbonyl)-O-(2-hydroxy-3-phenylpropanoyl)hydroxylamine]
Km (class C P99 β-lactamase): 340 ± 60 µM

O=C(O)[C@H]1/C(=C/CO)O[C@@H]2CC(=O)N21 [clavulanic acid, reference compound]
spontaneous hydrolysis rate constant ([5]; 85 μM in 25 mM MOPS buffer, monitored at 260 nm): 8e-05 s⁻¹

O=[N+]([O-])c1ccc(O)cc1 [p-nitrophenol]
pKa [7]: 9.4

N-(Benzyloxycarbonyl)-O-(1-D-carboxy-ethoxycarbonyl)hydroxylamine [2 (R = CH2Ph, R′=Me)]
enzyme activity against cephalothin with time after mixing (P99 β-lactamase [8]): initial loss of enzyme activity, measured against the good substrate, cephalothin, followed by a slower restoration of activity

— publication PMC2999657 (Biochemistry, 2010)
